Source: article PMC11062432 (The Plant Cell, 2023)
Bridge positions count the residues as written; N and C are the ends. Ends that are not written are not given here.

Key:
root growth = conditions: overexpression or application of the peptide; ref Matos et al. 2008; Li et al. 2022; cited from earlier work
[1] = tested on: plasma membrane H^+-ATPase2; conditions: roots; ref Haruta et al. 2014; cited from earlier work
ANX1 = assay: Pull-down assay, ANX1 ectodomain; assay type: binding, Arabidopsis thaliana; conditions: Flag-tagged ectodomain, His-tagged ZmRALFs
In short: (§1)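 FLAG-tagged Arabidopsis receptor ectodomains (from earlier work) were mixed with maize RALF mature peptides. The peptides were TrxA-His fusions expressed in E. coli BL21 (1 mm IPTG, 30 °C, 3–4 h), Ni-NTA-purified and desalted. The mix sat in 20 mm Tris pH 7.5, 1% CA630, rotating at 4 °C for 2 h. Ni-NTA beads were then added for 2 h more, followed by 5 washes. Read-out: SDS-PAGE and Western blot, anti-His and anti-FLAG.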

ANX2 = assay: Pull-down assay, ANX2 ectodomain; assay type: binding, Arabidopsis thaliana; conditions: Flag-tagged ectodomain, His-tagged ZmRALFs
In short: as §1

BUPS1 = assay: Pull-down assay, BUPS1 ectodomain; assay type: binding, Arabidopsis thaliana; conditions: Flag-tagged ectodomain, His-tagged ZmRALFs
In short: as §1

BUPS2 = assay: Pull-down assay, BUPS2 ectodomain; assay type: binding, Arabidopsis thaliana; conditions: Flag-tagged ectodomain, His-tagged ZmRALFs
In short: as §1

CrRLK1Ls = assay: Interaction of RALFs with CrRLK1Ls, overall; assay type: binding; conditions: discussion summary
ZmLLG1 = assay: Pull-down assay, ZmLLG1; assay type: binding, Zea mays; conditions: MBP-tagged LLG, His-tagged RALFs
In short: (§2)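 MBP-tagged maize partners were expressed in E. coli BL21 (0.1–0.5 mm IPTG, 30 °C, 3–4 h), amylose-purified, eluted with maltose and desalted. Partners: LLGs without signal peptide, PEX2 N-terminal LRR domain, PEX4. Each was incubated with His-tagged maize RALFs in 20 mm Tris pH 7.5, 1% CA630 at 4 °C for 2 h, then Ni-NTA pull-down for 2 h and 5 washes. Read-out: SDS-PAGE and Western blot, anti-His and anti-MBP.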

ZmLLG2 = assay: Pull-down assay, ZmLLG2; assay type: binding, Zea mays; conditions: MBP-tagged LLG, His-tagged RALFs
In short: as §2

ZmPEX2 = assay: Pull-down assay, LRR domain of ZmPEX2; assay type: binding, Zea mays; conditions: MBP-tagged N-terminal LRR domain of ZmPEX2, ZmRALFs
In short: as §2

ZmPEX4 = assay: Pull-down assay, full-length ZmPEX4; assay type: binding, Zea mays; conditions: MBP-tagged full-length ZmPEX4, ZmRALFs
In short: as §2

[2] = molecular target: 6xHis-ZmRALF3 (predicted mature peptide, pET53-DEST, refolded) (maize (Zea mays)); assay: MST
[3] = molecular target: 6xHis-ZmRALF1 (predicted mature peptide, pET53-DEST, refolded) (maize (Zea mays)); assay: MST
[4] = molecular target: 6xHis-ZmRALF2 (predicted mature peptide, pET53-DEST, refolded) (maize (Zea mays)); assay: MST

For “AtRALF1: Clade IA Arabidopsis RALF (ATTKYISYQSLKRNSVPCSRRGASYYNCQNGAQANPYSRGCSKIARCRS; not fully specified; ends and bridges not checked; UniProt Q9SRY3 72-120, looked up)”, the “effect on root growth” value (root growth) is given as “inhibited rapid root growth” and the “effect on H^+-ATPase2 via FER” value [1] is given as “inhibition of plasma membrane H^+-ATPase2 explaining extracellular alkalinization”.
With “MARLALVAAVVLCLLLATGPQGAISAEGMVSFDNLISCKVLGNCDKNLGPEASRPGKPANDYTRGCNPITGCRG (disulfide (positions not given here)) [ZmRALF1]” the interaction in pull-down (ANX1) was “did not interact with Arabidopsis CrRLK1Ls”, the interaction in pull-down (ANX2) was “did not interact with Arabidopsis CrRLK1Ls” and the interaction in pull-down (BUPS1) was “did not interact with Arabidopsis CrRLK1Ls”. For the same substance, the interaction in pull-down (BUPS2) was “very weak interaction” and the “interaction with CrRLK1Ls in words” value (CrRLK1Ls) was “very low (almost unspecific) binding”.
In the case of “MARLGAGAVLALLVAVAAVAAFLAVPASAKSGELSAMGLLAAKGGSGAGPQKCSGAVGECDVDEAEELGLSGGGLGSDDAVRRTLAQRKPTNRYISYAALRADQVPCNKRGRSYYSNCEAQKAANPYRRGCSAITRCARNMN (disulfide (positions not given here)) [ZmRALF2]”, the interaction in pull-down (ANX1) is reported as “interacted more strongly with ANX1/2 and BUPS1/2 compared with ZmRALF3”, the interaction in pull-down (ANX2) is reported as “interacted more strongly with ANX1/2 and BUPS1/2 compared with ZmRALF3” and the interaction in pull-down (BUPS1) is reported as “interacted more strongly with ANX1/2 and BUPS1/2 compared with ZmRALF3”. The interaction in pull-down (BUPS2) was “interacted more strongly with ANX1/2 and BUPS1/2 compared with ZmRALF3”, the interaction in pull-down (ZmLLG1) was “interacted with ZmLLG1/2” and the interaction in pull-down (ZmLLG2) was “interacted with ZmLLG1/2”. For the same substance, the interaction in pull-down (ZmPEX2) was “interacted with both ZmPEX proteins” and the interaction in pull-down (ZmPEX4) was “interacted with both ZmPEX proteins”.
In the case of “MARLGAGAVLTLLLAVAAAAAFLAVPASAKVGDLSAVEFVAARGSSIPGQRSSKCSGAVGECGVDEEEELGLSGGGGIGAGDALRRTLAQRKPTNRYISYAALRADQVPCNKRGRSYYTNCAAQTAANPYRRGCSAITRCARSMN (disulfide (positions not given here)) [ZmRALF3]”, the interaction in pull-down (ZmLLG1) is reported as “interacted with ZmLLG1/2”, the interaction in pull-down (ZmLLG2) is reported as “interacted with ZmLLG1/2” and the interaction in pull-down (ZmPEX2) is reported as “interacted with both ZmPEX proteins”. The interaction in pull-down (ZmPEX4) was “interacted with both ZmPEX proteins”.
“MBP-tagged ectodomain of ZmFERL1 (domain or fragment)” gave a Kd [2] of 1730 nM.
In the case of “MGEAKLNNVTVLLVALLLLSSGVQDAAAMPGTLNYDAIVADEPNGKNKDLYRPVANANKYTRGCEPIERCRGAR (disulfide 64-70 (inferred)) [ZmRALF5]”, the interaction in pull-down (ANX1) is reported as “did not interact with Arabidopsis CrRLK1Ls”, the interaction in pull-down (ANX2) is reported as “did not interact with Arabidopsis CrRLK1Ls” and the interaction in pull-down (BUPS1) is reported as “did not interact with Arabidopsis CrRLK1Ls”.
Work on “ZmFERL7 ectodomain as used in MST (tag not told: MBP or GST construct) (domain or fragment)” yielded a Kd [3] of 3530 nM and a Kd [4] of 615 nM.
Substance “ZmFERL9 ectodomain as used in MST (tag not told: MBP or GST construct) (domain or fragment)” has a Kd [3] of 1900 nM and a Kd [4] of 545 nM.
